# Source: ChEMBL document CHEMBL1125386, “Small atrial natriuretic peptide analogues: design, synthesis, and structural requirements for guanylate cyclase activation” (J Med Chem, 1992)
# Where a SMILES comes first, the peptide text is derived from it. Bridges are numbered along the chain shown (N, C = ends).
# Tests used:
# Oryctolagus cuniculus = species on record: Oryctolagus cuniculus; assay: In vitro vasorelaxant potency at dose 10 e -8 to 10 e-4 M using rabbit aortic rings precontracted with histamine; format: functional; conditions: Aorta
# Outline: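 Rabbit aortic rings (4–5 mm) in Krebs-Henseleit buffer, gassed 95:5 O2/CO2, pH 7.4, isometric tension, baseline 2 g held 2 h. Rings contracted with 3 μM histamine, then six cumulative half-log peptide increments over 90 min, range 10⁻⁸ to 10⁻⁴ M. Triplicate determinations.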
# [1] = tested on: Atrial natriuretic peptide receptor 1 (Oryctolagus cuniculus); assay: Binding affinity for low-affinity site Atrial natriuretic peptide receptor 1 of rabbit adrenal membrane; conditions: Adrenal gland
compound,measurement,setting,value
CC[C@H](C)[C@@H]1NC(=O)[C@H](CCCN=C(N)N)NC(=O)[C@H](CC(=O)O)NC(=O)[C@H]([C@@H](C)CC)NC(=O)[C@H](CCCN=C(N)N)NC(=O)CNC(=O)CNC(=O)[C@H](Cc2ccccc2)NC(=O)[C@@H](NC(=O)[C@H](CO)NC(=O)[C@@H](N)CO)CSSC[C@@H](C(=O)O)NC1=O (H-SSCFGGRIDRIC-OH; disulfide 3-12),EC50,Oryctolagus cuniculus,5.2 µM
CC[C@H](C)[C@@H]1NC(=O)[C@@H](CCCN=C(N)N)NC(=O)CNC(=O)CNC(=O)[C@@H](C2CCCCC2)NC(=O)[C@H](NC(=O)[C@H](N)CCCN=C(N)N)CSSC[C@H](C(N)=O)NC(=O)[C@@H](CCCN=C(N)N)NC(=O)[C@H](Cc2ccccc2)NC(=O)[C@@H]([C@@H](C)CC)NC(=O)[C@H](CCCN=C(N)N)NC(=O)CNC1=O,KL,[1],260 nM
CC[C@H](C)[C@@H]1NC(=O)[C@H](CCCN=C(N)N)NC(=O)CNC(=O)CNC(=O)[C@H](Cc2ccccc2)NC(=O)CCNC(=O)[C@@H](NC(=O)[C@H](CO)NC(=O)[C@@H](N)CO)CSSC[C@@H](C(=O)N[C@@H](Cc2ccccc2)C(=O)N[C@@H](CCCN=C(N)N)C(=O)O)NC(=O)[C@H]([C@@H](C)CC)NC(=O)[C@H](CCCN=C(N)N)NC(=O)[C@H](CC(=O)O)NC1=O,EC50,Oryctolagus cuniculus,1.8 µM
CC[C@H](C)[C@@H]1NC(=O)[C@@H](CCCN=C(N)N)NC(=O)CNC(=O)CNC(=O)[C@@H](C2CCCCC2)NC(=O)[C@H](NC(=O)[C@@H](CO)NC(=O)[C@H](N)CO)CSSC[C@H](C(=O)O)NC(=O)[C@@H](CCCN=C(N)N)NC(=O)[C@H](Cc2ccccc2)NC(=O)[C@@H]([C@@H](C)CC)NC(=O)[C@H](CCCN=C(N)N)NC(=O)[C@@H](CC(=O)O)NC1=O,KL,[1],160 nM
CC[C@H](C)[C@@H]1NC(=O)[C@@H](CCCN=C(N)N)NC(=O)CNC(=O)CNC(=O)[C@@H](C2CCCCC2)NC(=O)[C@H](NC(=O)[C@H](N)CCCN=C(N)N)CSSC[C@H](C(N)=O)NC(=O)[C@@H](C)NC(=O)CNC(=O)[C@@H]([C@@H](C)CC)NC(=O)[C@H](CCCN=C(N)N)NC(=O)[C@@H](CC(=O)O)NC1=O,KL,[1],1200 nM
CC[C@H](C)[C@@H]1NC(=O)[C@H](CCCN=C(N)N)NC(=O)[C@H](CC(=O)O)NC(=O)[C@H]([C@@H](C)CC)NC(=O)[C@H](CCCN=C(N)N)NC(=O)CNC(=O)CNC(=O)[C@H](Cc2ccccc2)NC(=O)[C@@H](N)CSSC[C@@H](C(=O)O)NC1=O (H-CFGGRIDRIC-OH; disulfide 1-10),EC50,Oryctolagus cuniculus,3.8 µM
CC[C@H](C)[C@@H]1NC(=O)[C@H]2CCCCNC(=O)C[C@@H](NC1=O)C(=O)N[C@@H](CCCN=C(N)N)C(=O)N[C@H]([C@@H](C)CC)C(=O)N[C@@H](Cc1ccccc1)C(=O)N[C@H](CCCN=C(N)N)C(=O)N[C@@H](C(N)=O)CSSC[C@@H](NC(=O)[C@H](N)CCCN=C(N)N)C(=O)N[C@H](C1CCCCC1)C(=O)NCC(=O)NCC(=O)N2,KL,[1],58 nM
CC[C@H](C)[C@@H]1NC(=O)[C@@H](CCCN=C(N)N)NC(=O)CNC(=O)CNC(=O)[C@@H](C2CCCCC2)NC(=O)CCSSC[C@H](C(N)=O)NC(=O)[C@@H](CCCN=C(N)N)NC(=O)[C@@H](Cc2ccccc2)NC(=O)[C@@H]([C@@H](C)CC)NC(=O)[C@H](CCCN=C(N)N)NC(=O)[C@@H](CC(=O)O)NC1=O,KL,[1],6500 nM
CC[C@H](C)[C@@H]1NC(=O)[C@H](CCCN=C(N)N)NC(=O)CNC(=O)CNC(=O)[C@H](Cc2ccccc2)NC(=O)[C@@H](N)CSSC[C@@H](C(=O)N[C@@H](Cc2ccccc2)C(=O)N[C@@H](CCCN=C(N)N)C(=O)O)NC(=O)[C@H]([C@@H](C)CC)NC(=O)[C@H](CCCN=C(N)N)NC(=O)[C@H](CC(=O)O)NC1=O (H-CFGGRIDRICFR-OH; disulfide 1-10),EC50,Oryctolagus cuniculus,4.9 µM
CC[C@H](C)[C@@H]1NC(=O)[C@@H](CCCN=C(N)N)NC(=O)CNC(=O)CNC(=O)[C@@H](C2CCCCC2)NC(=O)CCSSC[C@@H](C(N)=O)NC(=O)[C@@H](CCCN=C(N)N)NC(=O)[C@H](Cc2ccccc2)NC(=O)[C@@H]([C@@H](C)CC)NC(=O)[C@H](CCCN=C(N)N)NC(=O)[C@@H](CC(=O)O)NC1=O,KL,[1],1900 nM
CC[C@H](C)[C@@H]1NC(=O)[C@H](CCCN=C(N)N)NC(=O)CNC(=O)CNC(=O)[C@H](Cc2ccccc2)NC(=O)[C@@H](CC2CCCCC2)NC(=O)[C@@H](NC(=O)[C@H](CO)NC(=O)[C@@H](N)CO)CSSC[C@@H](C(=O)N[C@@H](Cc2ccccc2)C(=O)N[C@@H](CCCN=C(N)N)C(=O)O)NC(=O)[C@H]([C@@H](C)CC)NC(=O)[C@H](CCCN=C(N)N)NC(=O)[C@H](CC(=O)O)NC1=O,EC50,Oryctolagus cuniculus,0.43 µM
CC[C@H](C)[C@@H]1NC(=O)[C@@H](CCCN=C(N)N)NC(=O)CNC(=O)CNC(=O)[C@@H](C2CCCCC2)NC(=O)[C@H](N)CSSC[C@H](C(N)=O)NC(=O)[C@@H](CCCN=C(N)N)NC(=O)[C@H](Cc2ccccc2)NC(=O)[C@@H](C)NC(=O)[C@H](CCCN=C(N)N)NC(=O)[C@@H](CC(=O)O)NC1=O,KL,[1],800 nM
CC[C@H](C)[C@H]1NC(=O)[C@H](CCCN=C(N)N)NC(=O)[C@@H](CC(=O)O)NC(=O)[C@H](Cc2ccccc2)NC(=O)[C@@H](CCCN=C(N)N)NC(=O)CNC(=O)CNC(=O)[C@@H](C2CCCCC2)NC(=O)[C@H](NC(=O)[C@H](N)CCCN=C(N)N)CSSC[C@H](C(N)=O)NC(=O)[C@@H](CCCN=C(N)N)NC(=O)[C@H](Cc2ccccc2)NC1=O,KL,[1],680 nM
CC[C@H](C)[C@@H]1NC(=O)[C@@H](CCCN=C(N)N)NC(=O)CNC(=O)CNC(=O)[C@@H](C2CCCCC2)NC(=O)[C@H](NC(=O)[C@H](N)CCCN=C(N)N)CSSC[C@H](C(N)=O)NC(=O)[C@@H](CCCN=C(N)N)NC(=O)[C@H]2Cc3ccccc3CN2C(=O)[C@@H]([C@@H](C)CC)NC(=O)[C@H](CCCN=C(N)N)NC(=O)[C@@H](CC(=O)O)NC1=O,KL,[1],96 nM
CC[C@H](C)[C@@H]1NC(=O)[C@@H](CCCN=C(N)N)NC(=O)CNC(=O)CNC(=O)[C@@H](C2CCCCC2)NC(=O)CCSSC[C@H](C(N)=O)NC(=O)[C@H](CCCN=C(N)N)NC(=O)[C@H](Cc2ccccc2)NC(=O)[C@@H]([C@@H](C)CC)NC(=O)[C@H](CCCN=C(N)N)NC(=O)[C@@H](CC(=O)O)NC1=O,KL,[1],380 nM
CC[C@H](C)[C@@H]1NC(=O)[C@@H](CCCN=C(N)N)NC(=O)CNC(=O)CNC(=O)[C@@H](C2CCCCC2)NC(=O)[C@H](NC(=O)[C@H](N)CCCN=C(N)N)CSSC[C@H](C(N)=O)NC(=O)[C@@H](CCCN=C(N)N)NC(=O)[C@H](Cc2ccccc2)NC(=O)[C@@H](C)NC(=O)[C@H](CCCN=C(N)N)NC(=O)[C@@H](CC(=O)O)NC1=O,KL,[1],230 nM
CC[C@H](C)[C@@H]1NC(=O)[C@H](CCCN=C(N)N)NC(=O)CNC(=O)CNC(=O)[C@H](Cc2ccccc2)NC(=O)[C@@H](NC(=O)[C@H](CO)NC(=O)[C@@H](N)CO)CSSC[C@@H](C(=O)N[C@@H](CC(N)=O)C(=O)N[C@@H](CO)C(=O)O)NC(=O)[C@H]([C@@H](C)CC)NC(=O)[C@H](CCCN=C(N)N)NC(=O)[C@H](CC(=O)O)NC1=O (H-SSCFGGRIDRICNS-OH; disulfide 3-12),EC50,Oryctolagus cuniculus,> 10 µM
CC[C@H](C)[C@@H]1NC(=O)[C@H](CCCN=C(N)N)NC(=O)CNC(=O)CNC(=O)[C@H](Cc2ccccc2)NC(=O)CN(C)C(=O)[C@@H](NC(=O)[C@H](CO)NC(=O)[C@@H](N)CO)CSSC[C@@H](C(=O)N[C@@H](Cc2ccccc2)C(=O)N[C@@H](CCCN=C(N)N)C(=O)O)NC(=O)[C@H]([C@@H](C)CC)NC(=O)[C@H](CCCN=C(N)N)NC(=O)[C@H](CC(=O)O)NC1=O,EC50,Oryctolagus cuniculus,> 1 µM
